According to ChEMBL document CHEMBL4368884, “Structure-activity relationship of the cinnamamide family of antibiotic potentiators for methicillin-resistant Staphylococcus aureus (MRSA)” (Medchemcomm, 2018):

How the values were obtained:
Staphylococcus aureus [1] = assay: Potentiation of oxacillin-induced antibacterial activity against Staphylococcus aureus MRSA252 assessed as oxacillin MIC at 20 uM (reference value: 256 ug/ml); assay type: functional
Staphylococcus aureus [2] = assay: Growth inhibition of Staphylococcus aureus MRSA252; assay type: organism-based; settings: in vitro
In short: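 Compound alone was two-fold serially diluted in cation-adjusted Mueller-Hinton II broth containing 2.4% DMSO. Bacteria were inoculated at 5 × 10⁵ CFU mL⁻¹ and incubated at 36 °C for 16–20 h. The MIC was read in triplicate.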

Staphylococcus aureus [3] = assay: Potentiation of oxacillin-induced antibacterial activity against methicillin/oxacillin/tetracycline-resistant Staphylococcus aureus NRS100 assessed as oxacillin MIC at 20 uM; assay type: functional
In short: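 Oxacillin MIC measured with the synthetic potentiator held at a fixed 20 μM. Two-fold serial dilution in cation-adjusted Mueller-Hinton II broth containing 2.4% DMSO. Inoculum 5 × 10⁵ CFU mL⁻¹, incubated at 36 °C for 16–20 h. Run in triplicate.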

Staphylococcus aureus [4] = assay: Potentiation of oxacillin-induced antibacterial activity against Staphylococcus aureus NRS386 assessed as oxacillin MIC at 20 uM; assay type: functional; settings: USA700 NRS386
Staphylococcus aureus [5] = assay: Potentiation of oxacillin-induced antibacterial activity against Staphylococcus aureus NRS70 assessed as oxacillin MIC at 20 uM; assay type: functional
Staphylococcus aureus [6] = assay: Potentiation of oxacillin-induced antibacterial activity against Staphylococcus aureus MRSA252 assessed as fold reduction in oxacillin MIC at 20 uM relative to oxacillin alone; assay type: functional

Row | SMILES | MIC (Staphylococcus aureus [1]) | growth inhibition (GI) (Staphylococcus aureus [2]) | MIC (Staphylococcus aureus [3]) | MIC (Staphylococcus aureus [4]) | MIC (Staphylococcus aureus [5]) | fold change (FC) (Staphylococcus aureus [6])
1 | COc1ccc(S(=O)(=O)N(CCO)c2ccccc2CN(C)C/C=C/c2ccc(Cl)cc2)cc1 | 128 µg/mL | Non-Toxic | – | – | – | –
2 | Cc1ccc(S(=O)(=O)N(CCO)c2ccccc2CN(C)C(=O)/C=C/c2ccco2)cc1 | ≥ 256 µg/mL | Non-Toxic | – | – | – | –
3 | Cc1ccc(S(=O)(=O)N(CCO)c2ccccc2CN(C)C(=O)/C=C/c2ccc(C(F)(F)F)cc2)cc1 | 2 µg/mL | Non-Toxic | 4 µg/mL | 4 µg/mL | 16 µg/mL | 128
4 | CN(Cc1ccccc1)Cc1ccccc1N(CCO)S(=O)(=O)c1ccc(C(F)(F)F)cc1 | ≥ 256 µg/mL | Non-Toxic | – | – | – | –
5 | Cc1ccc(S(=O)(=O)N(CCO)c2ccccc2CN(C)C/C=C/c2ccc(Cl)cc2)cc1 | 32 µg/mL | Non-Toxic | – | – | – | –
6 | Cc1ccc(S(=O)(=O)N(CCO)c2ccccc2CN(C/C=C/c2ccc(Cl)cc2)CC(C)C)cc1 | 128 µg/mL | Non-Toxic | – | – | – | –
7 | CCc1ccc(S(=O)(=O)N(CCO)c2ccccc2CN(C)C(=O)/C=C/c2ccc(C(F)(F)F)cc2)cc1 | 4 µg/mL | Non-Toxic | 16 µg/mL | 8 µg/mL | 16 µg/mL | 64
8 | CN(C/C=C/c1ccccc1)Cc1ccccc1N(CCO)S(=O)(=O)c1ccc(C(F)(F)F)cc1 | 32 µg/mL | Non-Toxic | – | – | – | –
9 | CN(Cc1ccccc1N(CCO)S(=O)(=O)c1ccsc1)C(=O)/C=C/c1ccc(Cl)cc1 | ≥ 256 µg/mL | Non-Toxic | – | – | – | –
10 | CC(=O)Nc1ccc(S(=O)(=O)N(CCO)c2ccccc2CN(C)C/C=C/c2ccc(Cl)cc2)cc1 | ≥ 256 µg/mL | Non-Toxic | – | – | – | –
11 | CN(C/C=C/c1ccc(Cl)cc1)Cc1ccccc1N(CCO)S(=O)(=O)c1ccc(C(F)(F)F)cc1 | 64 µg/mL | Non-Toxic | – | – | – | –
12 | CN(Cc1ccccc1N(CCO)S(=O)(=O)c1ccc([N+](=O)[O-])cc1)C(=O)/C=C/c1ccc(C(F)(F)F)cc1 | ≥ 256 µg/mL | Non-Toxic | – | – | – | –
13 | Cc1ccc(S(=O)(=O)N(CCO)c2ccccc2CN(C(=O)/C=C/c2ccc(C(F)(F)F)cc2)C(C)C)cc1 | ≥ 256 µg/mL | Non-Toxic | – | – | – | –
14 | Cc1ccc(S(=O)(=O)N(CCO)c2ccccc2CN(C)C(=O)/C=C/c2ccc(Br)s2)cc1 | ≥ 256 µg/mL | Non-Toxic | – | – | – | –
15 | CN(Cc1ccccc1N(CCO)S(=O)(=O)c1ccc(C#N)cc1)C(=O)/C=C/c1ccc(C(F)(F)F)cc1 | 32 µg/mL | Non-Toxic | – | – | – | –
16 | Cc1ccc(S(=O)(=O)N(CCO)c2ccccc2CN(C)C/C=C/c2ccc(Cl)c(Cl)c2)cc1 | 32 µg/mL | Non-Toxic | – | – | – | –
17 | Cc1ccc(S(=O)(=O)N(CCO)c2ccccc2CN(C)C/C=C/c2ccccc2)cc1 | ≥ 256 µg/mL | Non-Toxic | – | – | – | –
18 | CN(Cc1ccccc1NS(=O)(=O)c1ccc(F)cc1)C(=O)/C=C/c1ccc(C(F)(F)F)cc1 | ≥ 256 µg/mL | Non-Toxic | – | – | – | –
19 | COc1ccc(/C=C/C(=O)N(C)Cc2ccccc2N(CCO)S(=O)(=O)c2ccc(C)cc2)cc1 | ≥ 256 µg/mL | Non-Toxic | – | – | – | –
20 | COc1ccc(S(=O)(=O)N(CCO)c2ccccc2CN(C)C/C=C/c2ccccc2)cc1 | ≥ 256 µg/mL | Non-Toxic | – | – | – | –
21 | C=CCN(Cc1ccccc1N(CCO)S(=O)(=O)c1ccc(OC)cc1)C(C)C | ≥ 256 µg/mL | Non-Toxic | – | – | – | –
22 | CC(C)c1ccc(S(=O)(=O)N(CCO)c2ccccc2CN(C)C(=O)/C=C/c2ccc(C(F)(F)F)cc2)cc1 | 32 µg/mL | Non-Toxic | – | – | – | –
23 | Cc1ccc(S(=O)(=O)N(CCO)c2ccccc2CN(C)C(=O)/C=C/c2ccc(Cl)cc2Cl)cc1 | ≥ 256 µg/mL | Non-Toxic | – | – | – | –
24 | Cc1ccc(S(=O)(=O)N(CCO)c2ccccc2CN(C)C(=O)c2ccc(Cl)cc2)cc1 | ≥ 256 µg/mL | Non-Toxic | – | – | – | –
25 | CC(=O)Nc1ccc(/C=C/C(=O)N(C)Cc2ccccc2N(CCO)S(=O)(=O)c2ccc(C)cc2)cc1 | ≥ 256 µg/mL | Non-Toxic | – | – | – | –
